Source: article PMC7376976 (Bioorganic & medicinal chemistry letters, 2020)

Key:
ΔFosB/JunD heterodimer = biological target: T1, ΔFosB/JunD heterodimer (Homo sapiens, UniProt P17535+P53539); assay type: binding
T1 sequence (P53539 1-237 isoform P53539-11): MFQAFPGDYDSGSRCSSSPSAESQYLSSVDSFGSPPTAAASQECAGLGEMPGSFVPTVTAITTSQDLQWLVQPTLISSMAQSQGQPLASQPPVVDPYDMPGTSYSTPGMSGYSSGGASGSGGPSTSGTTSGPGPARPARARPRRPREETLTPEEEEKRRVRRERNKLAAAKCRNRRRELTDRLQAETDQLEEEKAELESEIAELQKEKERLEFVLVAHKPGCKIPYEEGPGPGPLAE
T1 sequence (P17535 1-347): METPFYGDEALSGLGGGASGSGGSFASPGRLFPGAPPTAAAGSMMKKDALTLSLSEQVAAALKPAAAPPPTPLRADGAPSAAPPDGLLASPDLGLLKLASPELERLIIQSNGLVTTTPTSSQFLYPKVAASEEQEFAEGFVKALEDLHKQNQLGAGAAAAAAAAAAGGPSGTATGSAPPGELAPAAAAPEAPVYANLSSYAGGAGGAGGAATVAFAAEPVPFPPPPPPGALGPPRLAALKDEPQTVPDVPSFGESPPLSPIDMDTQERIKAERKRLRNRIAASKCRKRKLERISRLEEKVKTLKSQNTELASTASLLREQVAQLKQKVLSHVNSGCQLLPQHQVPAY
How it was run: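 Annealed 19-mer cdk5 AP-1 duplex, TAMRA-labelled at both 5′ ends, used at 25 nM in 20 mM HEPES pH 7.5, 150 mM NaCl. Added to test compound (10 concentrations, 0–200 μM, quadruplicate) for 5 min, then ΔFosB/JunD at 280 nM (as monomers) for 15 min. FP read at excitation 530/540 nm, emission 590 nm. Oligo-only wells set 100% inhibition. Four-parameter IC50; mean ± SD of two days.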

ΔFosB homodimer = biological target: T2, ΔFosB homodimer (Homo sapiens, UniProt P53539); assay type: binding
T2 sequence (P53539 1-237 isoform P53539-11): T1 sequence (P53539 1-237 isoform P53539-11)
How it was run: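 Test compound serially diluted (10 concentrations, 0–200 μM, quadruplicate). Annealed 19-mer cdk5 AP-1 duplex, TAMRA-labelled at both 5′ ends, added at 25 nM in 20 mM HEPES pH 7.5, 50 mM NaCl for 5 min. ΔFosB then added at 320 nM (as monomers) for 15 min. FP read at excitation 530 or 540 nm, emission 590 nm. Four-parameter IC50; mean ± SD of two independent days.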

SMILES	activity in FP-assay against ΔFosB/JunD heterodimers (in words) (ΔFosB/JunD heterodimer)	activity in FP-assay against ΔFosB homodimers (in words) (ΔFosB homodimer)
COc1cccc2c1N(C(C)=O)C(C(=O)O)C1CC=CC21 (stereo not shown) [Compound 13]	lacked significant activity	lacked significant activity
COc1cccc2c1NC(C(=O)O)C1CCCC21 (stereo not shown) [Compound 14]	lacked significant activity	lacked significant activity
CCOC(=O)c1nc2c(C)cccc2c2c1CCC2 [Compound 20]	little activity even at 100 μM or higher	little activity even at 100 μM or higher
Cc1cccc2c3c(c(C(=O)O)nc12)CCC3 [Compound 21]	little activity even at 100 μM or higher	little activity even at 100 μM or higher
COc1cc(OC)c2c(C(=O)O)nc3c(OC)cccc3c2c1 [Compound 25]	lacked activity	lacked activity
